# Test results: ChEMBL document CHEMBL2311435, “Development of 18F-labeled picolinamide probes for PET imaging of malignant melanoma” (J Med Chem, 2013)
# Columns and labels:
# Nucleic Acid [1] = experiment: Ratio of drug uptake in tumor to lungs of C57BL/6 mouse xenografted with mouse B16F10 cells at 3.7 MBq, iv after 2 hrs by gamma-scintillation counting analysis; type: ADME, organism-based, B16-F10; conditions: in vivo
# Summary of the method: (§1)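 Same subcutaneous B16F10 model and tail-vein dose of about 3.7 MBq (100 μCi), n = 4 per group. Dissection at 1 or 2 h p.i. Gamma-counter %ID/g of tumor divided by that of blood, lung, liver or muscle, given as mean ± SD.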
# Mus musculus [2] = experiment: Biodistribution in eye of C57BL/6 mouse xenografted with mouse B16F10 cells at 3.7 MBq, iv after 2 hrs by gamma-scintillation counting analysis; type: ADME, organism-based, B16-F10; conditions: in vivo
# Summary of the method: (§2)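 1.0 × 10^6 B16F10 cells in PBS injected subcutaneously into the right shoulder of C57BL/6 mice, grown to 0.5 cm (~10 day). Tail-vein injection of about 3.7 MBq (100 μCi) 18F probe in PBS (0.1 M, pH 7.4). Killed at 1.0 or 2.0 h p.i. (n = 4 per group). Tissues excised, weighed and gamma-counted; uptake expressed as %ID/g, mean ± SD.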
# Intestine [3] = experiment: Biodistribution in intestine of C57BL/6 mouse xenografted with mouse B16F10 cells at 3.7 MBq, iv after 1 hr by gamma-scintillation counting analysis; type: ADME, organism-based, B16-F10; conditions: in vivo; summary of the method: as §2
# Nucleic Acid [4] = experiment: Ratio of drug uptake in tumor to liver of C57BL/6 mouse xenografted with mouse B16F10 cells at 3.7 MBq, iv after 1 hr by gamma-scintillation counting analysis; type: ADME, organism-based, B16-F10; conditions: in vivo; summary of the method: as §1
# Muscle tissue [5] = experiment: Biodistribution in muscle of C57BL/6 mouse xenografted with mouse B16F10 cells at 3.7 MBq, iv after 2 hrs by gamma-scintillation counting analysis; type: ADME, organism-based, B16-F10; conditions: in vivo; summary of the method: as §2
# Bone [6] = experiment: Biodistribution in bone of C57BL/6 mouse xenografted with mouse B16F10 cells at 3.7 MBq, iv after 1 hr by gamma-scintillation counting analysis; type: ADME, organism-based, Bone element, B16-F10; conditions: in vivo; summary of the method: as §2
# Heart [7] = experiment: Biodistribution in heart of C57BL/6 mouse xenografted with mouse B16F10 cells at 3.7 MBq, iv after 1 hr by gamma-scintillation counting analysis; type: ADME, organism-based, B16-F10; conditions: in vivo; summary of the method: as §2
# Muscle tissue [8] = experiment: Biodistribution in muscle of C57BL/6 mouse xenografted with mouse B16F10 cells at 3.7 MBq, iv after 1 hr by gamma-scintillation counting analysis; type: ADME, organism-based, B16-F10; conditions: in vivo; summary of the method: as §2
# Mus musculus [9] = experiment: Biodistribution in tumor of C57BL/6 mouse xenografted with mouse B16F10 cells at 3.7 MBq, iv after 1 hr by gamma-scintillation counting analysis; type: ADME, organism-based, Neoplasm, B16-F10; conditions: in vivo; summary of the method: as §2
# Pancreas [10] = experiment: Biodistribution in pancreas of C57BL/6 mouse xenografted with mouse B16F10 cells at 3.7 MBq, iv after 2 hrs by gamma-scintillation counting analysis; type: ADME, organism-based, B16-F10; conditions: in vivo; summary of the method: as §2
# Nucleic Acid [11] = experiment: Ratio of drug uptake in tumor to muscle of C57BL/6 mouse xenografted with mouse B16F10 cells at 3.7 MBq, iv after 1 hr by gamma-scintillation counting analysis; type: ADME, organism-based, B16-F10; conditions: in vivo; summary of the method: as §1
# Nucleic Acid [12] = experiment: Ratio of drug uptake in tumor to blood of C57BL/6 mouse xenografted with mouse B16F10 cells at 3.7 MBq, iv after 1 hr by gamma-scintillation counting analysis; type: ADME, organism-based, B16-F10; conditions: tumour; summary of the method: as §1
# Mus musculus [13] = experiment: Biodistribution in lungs of C57BL/6 mouse xenografted with mouse B16F10 cells at 3.7 MBq, iv after 1 hr by gamma-scintillation counting analysis; type: ADME, organism-based, Lung, B16-F10; conditions: in vivo; summary of the method: as §2
# Intestine [14] = experiment: Biodistribution in intestine of C57BL/6 mouse xenografted with mouse B16F10 cells at 3.7 MBq, iv after 2 hrs by gamma-scintillation counting analysis; type: ADME, organism-based, B16-F10; conditions: in vivo; summary of the method: as §2
# Spleen [15] = experiment: Biodistribution in spleen of C57BL/6 mouse xenografted with mouse B16F10 cells at 3.7 MBq, iv after 1 hr by gamma-scintillation counting analysis; type: ADME, organism-based, B16-F10; conditions: in vivo; summary of the method: as §2
# Bone [16] = experiment: Biodistribution in bone of C57BL/6 mouse xenografted with mouse B16F10 cells at 3.7 MBq, iv after 2 hrs by gamma-scintillation counting analysis; type: ADME, organism-based, Bone element, B16-F10; conditions: in vivo; summary of the method: as §2
# Kidney [17] = experiment: Biodistribution in kidney of C57BL/6 mouse xenografted with mouse B16F10 cells at 3.7 MBq, iv after 2 hrs by gamma-scintillation counting analysis; type: ADME, organism-based, B16-F10; conditions: in vivo; summary of the method: as §2
# Heart [18] = experiment: Biodistribution in heart of C57BL/6 mouse xenografted with mouse B16F10 cells at 3.7 MBq, iv after 2 hrs by gamma-scintillation counting analysis; type: ADME, organism-based, B16-F10; conditions: in vivo; summary of the method: as §2
# Brain [19] = experiment: Biodistribution in brain of C57BL/6 mouse xenografted with mouse B16F10 cells at 3.7 MBq, iv after 2 hrs by gamma-scintillation counting analysis; type: ADME, organism-based, B16-F10; conditions: in vivo; summary of the method: as §2
# Zone of skin [20] = experiment: Biodistribution in skin of C57BL/6 mouse xenografted with mouse B16F10 cells at 3.7 MBq, iv after 1 hr by gamma-scintillation counting analysis; type: ADME, organism-based, B16-F10; conditions: in vivo; summary of the method: as §2
# Nucleic Acid [21] = experiment: Ratio of drug uptake in tumor to lungs of C57BL/6 mouse xenografted with mouse B16F10 cells at 3.7 MBq, iv after 1 hr by gamma-scintillation counting analysis; type: ADME, organism-based, B16-F10; conditions: in vivo; summary of the method: as §1
# Nucleic Acid [22] = experiment: Ratio of drug uptake in tumor to muscle of C57BL/6 mouse xenografted with mouse B16F10 cells at 3.7 MBq, iv after 2 hrs by gamma-scintillation counting analysis; type: ADME, organism-based, B16-F10; conditions: in vivo; summary of the method: as §1
# Stomach [23] = experiment: Biodistribution in stomach of C57BL/6 mouse xenografted with mouse B16F10 cells at 3.7 MBq, iv after 1 hr by gamma-scintillation counting analysis; type: ADME, organism-based, B16-F10; conditions: in vivo; summary of the method: as §2
# Nucleic Acid [24] = experiment: Ratio of drug uptake in tumor to liver of C57BL/6 mouse xenografted with mouse B16F10 cells at 3.7 MBq, iv after 2 hrs by gamma-scintillation counting analysis; type: ADME, organism-based, B16-F10; conditions: in vivo; summary of the method: as §1
# Stomach [25] = experiment: Biodistribution in stomach of C57BL/6 mouse xenografted with mouse B16F10 cells at 3.7 MBq, iv after 2 hrs by gamma-scintillation counting analysis; type: ADME, organism-based, B16-F10; conditions: in vivo; summary of the method: as §2
# Nucleic Acid [26] = experiment: Ratio of drug uptake in tumor to blood of C57BL/6 mouse xenografted with mouse B16F10 cells at 3.7 MBq, iv after 2 hrs by gamma-scintillation counting analysis; type: ADME, organism-based, B16-F10; conditions: tumour; summary of the method: as §1
# Blood [27] = experiment: Biodistribution in blood of C57BL/6 mouse xenografted with mouse B16F10 cells at 3.7 MBq, iv after 1 hr by gamma-scintillation counting analysis; type: ADME, organism-based, B16-F10; conditions: in vivo; summary of the method: as §2
# Mus musculus [28] = experiment: Biodistribution in eye of C57BL/6 mouse xenografted with mouse B16F10 cells at 3.7 MBq, iv after 1 hr by gamma-scintillation counting analysis; type: ADME, organism-based, B16-F10; conditions: in vivo; summary of the method: as §2
# Blood [29] = experiment: Biodistribution in blood of C57BL/6 mouse xenografted with mouse B16F10 cells at 3.7 MBq, iv after 2 hrs by gamma-scintillation counting analysis; type: ADME, organism-based, B16-F10; conditions: in vivo; summary of the method: as §2
# Mus musculus [30] = experiment: Biodistribution in tumor of C57BL/6 mouse xenografted with mouse B16F10 cells at 3.7 MBq, iv after 2 hrs by gamma-scintillation counting analysis; type: ADME, organism-based, Neoplasm, B16-F10; conditions: in vivo; summary of the method: as §2
# Kidney [31] = experiment: Biodistribution in kidney of C57BL/6 mouse xenografted with mouse B16F10 cells at 3.7 MBq, iv after 1 hr by gamma-scintillation counting analysis; type: ADME, organism-based, B16-F10; conditions: in vivo; summary of the method: as §2
# Liver [32] = experiment: Biodistribution in liver of C57BL/6 mouse xenografted with mouse B16F10 cells at 3.7 MBq, iv after 1 hr by gamma-scintillation counting analysis; type: ADME, organism-based, B16-F10; conditions: in vivo; summary of the method: as §2
# [33] = Drug uptake in tumor of C57BL/6 mouse xenografted with mouse B16F10 cells at 3.7 MBq, iv after 0.5 hrs by PET imaging analysis; type: ADME, organism-based, Neoplasm, B16-F10; conditions: in vivo
# Summary of the method: (§3)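 Static small-animal PET at 0.5, 1 and 2 h after tail-vein injection of ~3.7 MBq (100 μCi) into B16F10-bearing C57BL/6 mice (n = 4 per probe). Isoflurane anesthesia, 5% induction and 2% maintenance in O2. Decay-corrected images. ROI-derived %ID/g assumes 1 g/ml density, without attenuation correction. Mean ± SD.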
# Spleen [34] = experiment: Biodistribution in spleen of C57BL/6 mouse xenografted with mouse B16F10 cells at 3.7 MBq, iv after 2 hrs by gamma-scintillation counting analysis; type: ADME, organism-based, B16-F10; conditions: in vivo; summary of the method: as §2
# [35] = Drug uptake in tumor of C57BL/6 mouse xenografted with mouse B16F10 cells at 3.7 MBq, iv after 1 hr by PET imaging analysis; type: ADME, organism-based, Neoplasm, B16-F10; conditions: in vivo; summary of the method: as §3
# Zone of skin [36] = experiment: Biodistribution in skin of C57BL/6 mouse xenografted with mouse B16F10 cells at 3.7 MBq, iv after 2 hrs by gamma-scintillation counting analysis; type: ADME, organism-based, B16-F10; conditions: in vivo; summary of the method: as §2
# Brain [37] = experiment: Biodistribution in brain of C57BL/6 mouse xenografted with mouse B16F10 cells at 3.7 MBq, iv after 1 hr by gamma-scintillation counting analysis; type: ADME, organism-based, B16-F10; conditions: in vivo; summary of the method: as §2
# [38] = Drug uptake in tumor of C57BL/6 mouse xenografted with mouse B16F10 cells at 3.7 MBq, iv after 2 hrs by PET imaging analysis; type: ADME, organism-based, Neoplasm, B16-F10; conditions: in vivo; summary of the method: as §3
# Pancreas [39] = experiment: Biodistribution in pancreas of C57BL/6 mouse xenografted with mouse B16F10 cells at 3.7 MBq, iv after 1 hr by gamma-scintillation counting analysis; type: ADME, organism-based, B16-F10; conditions: in vivo; summary of the method: as §2
# Liver [40] = experiment: Biodistribution in liver of C57BL/6 mouse xenografted with mouse B16F10 cells at 3.7 MBq, iv after 2 hrs by gamma-scintillation counting analysis; type: ADME, organism-based, B16-F10; conditions: in vivo; summary of the method: as §2
# Mus musculus [41] = experiment: Biodistribution in lungs of C57BL/6 mouse xenografted with mouse B16F10 cells at 3.7 MBq, iv after 2 hrs by gamma-scintillation counting analysis; type: ADME, organism-based, Lung, B16-F10; conditions: in vivo; summary of the method: as §2
smiles,measurement,setting,value
CCN(CC)CCNC(=O)c1ccc([18F])nc1,Ratio,Nucleic Acid [1],10.49
same,Drug uptake,Mus musculus [2],32.23 % ID/g
same,Drug uptake,Intestine [3],3.46 % ID/g
same,Ratio,Nucleic Acid [4],2.24
same,Drug uptake,Muscle tissue [5],0.52 % ID/g
same,Drug uptake,Bone [6],3.48 % ID/g
same,Drug uptake,Heart [7],1.54 % ID/g
same,Drug uptake,Muscle tissue [8],1.11 % ID/g
same,Drug uptake,Mus musculus [9],9.54 % ID/g
same,Drug uptake,Pancreas [10],0.71 % ID/g
same,Ratio,Nucleic Acid [11],11.24
same,Ratio,Nucleic Acid [12],20.44
same,Drug uptake,Mus musculus [13],1.52 % ID/g
same,Drug uptake,Intestine [14],0.89 % ID/g
same,Drug uptake,Spleen [15],2.88 % ID/g
same,Drug uptake,Bone [16],2.12 % ID/g
same,Drug uptake,Kidney [17],1.2 % ID/g
same,Drug uptake,Heart [18],0.4 % ID/g
same,Drug uptake,Brain [19],0.41 % ID/g
same,Drug uptake,Zone of skin [20],2.37 % ID/g
same,Ratio,Nucleic Acid [21],6.23
same,Ratio,Nucleic Acid [22],15.22
same,Drug uptake,Stomach [23],5.03 % ID/g
same,Ratio,Nucleic Acid [24],7.26
same,Drug uptake,Stomach [25],2.27 % ID/g
same,Ratio,Nucleic Acid [26],39.2
same,Drug uptake,Blood [27],0.46 % ID/g
same,Drug uptake,Mus musculus [28],34 % ID/g
same,Drug uptake,Blood [29],0.2 % ID/g
same,Drug uptake,Mus musculus [30],9.29 % ID/g
same,Drug uptake,Kidney [31],5.63 % ID/g
same,Drug uptake,Liver [32],4.47 % ID/g
same,Drug uptake,[33],7.54 % ID/g
same,Drug uptake,Spleen [34],0.56 % ID/g
same,Drug uptake,[35],7.94 % ID/g
same,Drug uptake,Zone of skin [36],0.71 % ID/g
same,Drug uptake,Brain [37],1.56 % ID/g
same,Drug uptake,[38],8.47 % ID/g
same,Drug uptake,Pancreas [39],3.58 % ID/g
same,Drug uptake,Liver [40],1.07 % ID/g
same,Drug uptake,Mus musculus [41],0.92 % ID/g
